Experiment [1] has as its system A2780 CisR (Homo sapiens). As to the kind of experiment: cells. Conditions: 72 h.
The subject of experiment [2] is KYSE-510. As to the kind of experiment: Cytotoxicity against cisplatin resistant human KYSE-510 cells after 72 hrs by MTT assay. The experiment is classed as functional, cell-based. Conditions: KYSE-510, 72 h.
The target in experiment [3] is T1, Histone deacetylase 8 (Homo sapiens, UniProt Q9BY41).
T1 sequence (Q9BY41 whole entry): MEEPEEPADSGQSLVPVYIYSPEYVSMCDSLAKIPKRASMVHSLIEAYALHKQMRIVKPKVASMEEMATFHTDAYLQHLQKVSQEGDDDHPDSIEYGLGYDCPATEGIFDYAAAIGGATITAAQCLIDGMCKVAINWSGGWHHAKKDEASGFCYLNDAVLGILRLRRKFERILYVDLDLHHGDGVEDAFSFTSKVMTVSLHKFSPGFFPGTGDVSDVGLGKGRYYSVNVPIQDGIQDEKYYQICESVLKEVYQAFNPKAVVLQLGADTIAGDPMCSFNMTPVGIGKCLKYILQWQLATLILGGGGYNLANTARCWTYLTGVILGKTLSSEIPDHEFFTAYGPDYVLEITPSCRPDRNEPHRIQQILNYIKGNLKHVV
Put plainly: Inhibition of human HDAC8 by fluorescence assay.

Experiment [4] addresses Histone deacetylase 2 (Homo sapiens, UniProt Q92769). Put plainly: Inhibition of human HDAC2 by fluorescence assay.
The target in experiment [5] is Histone deacetylase. As to the kind of experiment: Inhibition of HDAC in cisplatin sensitive human KYSE-510 cells after 18 hrs by fluorescence assay. The experiment is classed as cell-based.
Experiment [6] concerns the target Histone deacetylase. Put plainly: Inhibition of HDAC in cisplatin resistant human MDA-MB-231 cells after 18 hrs by fluorescence assay. The class given is cell-based.
In experiment [7] the target is T2, Protein deacetylase HDAC6 (Homo sapiens, UniProt Q9UBN7).
T2 sequence (Q9UBN7 whole entry): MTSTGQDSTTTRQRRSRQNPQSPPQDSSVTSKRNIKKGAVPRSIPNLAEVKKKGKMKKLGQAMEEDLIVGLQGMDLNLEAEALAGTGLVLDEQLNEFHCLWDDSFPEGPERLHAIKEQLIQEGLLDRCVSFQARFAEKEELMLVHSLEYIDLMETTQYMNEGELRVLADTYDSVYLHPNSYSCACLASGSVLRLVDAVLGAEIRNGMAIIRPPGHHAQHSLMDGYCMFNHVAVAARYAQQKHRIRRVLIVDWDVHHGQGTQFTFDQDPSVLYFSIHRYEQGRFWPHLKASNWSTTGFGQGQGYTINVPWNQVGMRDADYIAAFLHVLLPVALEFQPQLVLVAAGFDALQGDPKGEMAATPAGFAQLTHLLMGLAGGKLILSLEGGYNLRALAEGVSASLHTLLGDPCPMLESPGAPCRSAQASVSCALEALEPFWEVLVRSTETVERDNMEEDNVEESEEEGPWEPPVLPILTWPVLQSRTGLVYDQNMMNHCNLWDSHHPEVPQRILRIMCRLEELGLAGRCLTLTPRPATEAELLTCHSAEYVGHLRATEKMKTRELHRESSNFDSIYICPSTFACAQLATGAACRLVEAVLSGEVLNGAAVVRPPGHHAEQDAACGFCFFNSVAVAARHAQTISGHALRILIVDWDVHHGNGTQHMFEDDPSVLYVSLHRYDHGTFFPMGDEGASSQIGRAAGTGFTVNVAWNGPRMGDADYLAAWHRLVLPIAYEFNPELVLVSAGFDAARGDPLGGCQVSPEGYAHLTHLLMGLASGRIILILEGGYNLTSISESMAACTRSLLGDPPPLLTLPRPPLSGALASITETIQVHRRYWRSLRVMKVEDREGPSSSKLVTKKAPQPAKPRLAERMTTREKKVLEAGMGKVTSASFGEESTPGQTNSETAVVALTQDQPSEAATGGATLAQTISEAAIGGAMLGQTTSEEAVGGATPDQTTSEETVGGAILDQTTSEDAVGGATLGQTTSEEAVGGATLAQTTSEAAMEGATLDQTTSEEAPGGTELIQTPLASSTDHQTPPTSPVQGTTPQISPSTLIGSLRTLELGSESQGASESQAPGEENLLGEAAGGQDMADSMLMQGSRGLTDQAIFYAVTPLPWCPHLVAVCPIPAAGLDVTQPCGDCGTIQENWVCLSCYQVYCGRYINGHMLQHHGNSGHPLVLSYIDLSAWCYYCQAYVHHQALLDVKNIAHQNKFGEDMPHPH
As to the kind of experiment: Inhibition of human HDAC6 by fluorescence assay.

The subject of experiment [8] is A2780. Put plainly: Cytotoxicity against human A2780 cells after 72 hrs by MTT assay. The experiment is classed as functional, cell-based. As to conditions: A2780, 72 h.
Experiment [9] addresses Histone deacetylase. As to the kind of experiment: Inhibition of HDAC in cisplatin sensitive human MDA-MB-231 cells after 18 hrs by fluorescence assay. The class given is cell-based.
Experiment [10] addresses Histone deacetylase. Put plainly: Inhibition of HDAC in cisplatin sensitive human CAL27 cells after 18 hrs by fluorescence assay. The experiment is classed as cell-based. As to conditions: cal-27.
The subject of experiment [11] is CAL-27. As to the kind of experiment: Cytotoxicity against cisplatin resistant human CAL27 cells after 72 hrs by MTT assay. The experiment is classed as functional, cell-based. Conditions: CAL-27, 72 h.
Experiment [12] deals with CAL-27. Put plainly: Cytotoxicity against cisplatin sensitive human CAL27 cells after 72 hrs by MTT assay. The experiment is classed as functional, cell-based. Conditions: CAL-27, 72 h.
Experiment [13] addresses Histone deacetylase. As to the kind of experiment: Inhibition of HDAC in cisplatin resistant human CAL27 cells after 18 hrs by fluorescence assay. The experiment is classed as cell-based. As to conditions: cal-27.
The subject of experiment [14] is MDA-MB-231. As to the kind of experiment: Cytotoxicity against cisplatin resistant human MDA-MB-231 cells after 72 hrs by MTT assay. The experiment is classed as functional, cell-based. As to conditions: MDA-MB-231, 72 h.
Experiment [15] deals with Histone deacetylase. As to the kind of experiment: Inhibition of HDAC in human A2780 cells after 18 hrs by fluorescence assay. The class given is cell-based.
Experiment [16] has as its target T3, Histone deacetylase 11 (Homo sapiens, UniProt Q96DB2).
T3 sequence (Q96DB2 whole entry): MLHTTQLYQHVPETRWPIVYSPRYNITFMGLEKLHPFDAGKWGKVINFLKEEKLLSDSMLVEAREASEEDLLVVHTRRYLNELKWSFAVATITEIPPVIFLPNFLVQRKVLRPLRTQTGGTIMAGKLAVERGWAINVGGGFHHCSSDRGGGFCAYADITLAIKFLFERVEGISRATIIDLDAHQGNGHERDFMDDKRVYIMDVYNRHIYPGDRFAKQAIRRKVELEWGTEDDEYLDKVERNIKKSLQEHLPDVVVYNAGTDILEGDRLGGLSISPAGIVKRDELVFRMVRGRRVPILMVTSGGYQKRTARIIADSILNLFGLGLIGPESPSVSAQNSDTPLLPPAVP
Put plainly: Inhibition of human HDAC11 by fluorescence assay.

Experiment [17] has as its target Histone deacetylase. Put plainly: Inhibition of HDAC in cisplatin resistant human KYSE-510 cells after 18 hrs by fluorescence assay. The class given is cell-based.
In experiment [18] the target is Histone deacetylase 4 (Homo sapiens, UniProt P56524). As to the kind of experiment: Inhibition of human HDAC4 by fluorescence assay.
Chain of Histone deacetylase 4 (P56524 whole entry): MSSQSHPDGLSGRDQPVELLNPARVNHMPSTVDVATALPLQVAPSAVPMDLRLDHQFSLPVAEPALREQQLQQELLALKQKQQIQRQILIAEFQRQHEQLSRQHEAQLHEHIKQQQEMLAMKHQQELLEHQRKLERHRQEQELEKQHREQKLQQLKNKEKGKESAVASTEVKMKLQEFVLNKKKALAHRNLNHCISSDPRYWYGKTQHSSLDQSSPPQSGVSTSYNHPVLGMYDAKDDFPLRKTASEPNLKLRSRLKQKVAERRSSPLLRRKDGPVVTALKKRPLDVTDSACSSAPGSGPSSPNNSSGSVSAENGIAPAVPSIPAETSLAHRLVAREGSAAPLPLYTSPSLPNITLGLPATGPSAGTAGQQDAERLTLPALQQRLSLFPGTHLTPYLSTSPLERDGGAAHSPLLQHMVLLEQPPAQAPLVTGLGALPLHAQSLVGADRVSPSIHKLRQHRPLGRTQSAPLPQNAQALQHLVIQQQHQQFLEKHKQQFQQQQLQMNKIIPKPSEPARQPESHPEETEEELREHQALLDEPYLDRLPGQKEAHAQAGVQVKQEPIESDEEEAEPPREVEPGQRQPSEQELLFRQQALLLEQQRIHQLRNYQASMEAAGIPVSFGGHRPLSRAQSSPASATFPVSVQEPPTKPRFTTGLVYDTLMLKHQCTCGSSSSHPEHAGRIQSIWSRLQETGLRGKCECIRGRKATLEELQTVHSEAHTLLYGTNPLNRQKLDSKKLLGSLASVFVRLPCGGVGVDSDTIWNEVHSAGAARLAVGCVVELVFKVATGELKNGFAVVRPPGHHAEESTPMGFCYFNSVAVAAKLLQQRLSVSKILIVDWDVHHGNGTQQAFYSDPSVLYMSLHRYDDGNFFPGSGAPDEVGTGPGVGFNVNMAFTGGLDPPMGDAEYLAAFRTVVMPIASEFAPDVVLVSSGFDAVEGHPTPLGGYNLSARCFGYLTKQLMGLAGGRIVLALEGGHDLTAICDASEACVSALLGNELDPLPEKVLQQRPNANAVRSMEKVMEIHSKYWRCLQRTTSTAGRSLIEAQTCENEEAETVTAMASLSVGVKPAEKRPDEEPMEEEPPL
For experiment [19], the target named is Histone deacetylase. Put plainly: Inhibition of HDAC in cisplatin resistant human A2780 cells after 18 hrs by fluorescence assay. The class given is cell-based.
The test system of experiment [20] is MDA-MB-231. Put plainly: Cytotoxicity against cisplatin sensitive human MDA-MB-231 cells after 72 hrs by MTT assay. The class given is functional, cell-based. As to conditions: MDA-MB-231, 72 h. In outline: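 MDA-MB-231 (parental), 10 000 cells/well, in DMEM with 15% FCS at 37 °C, 5% CO2. Compounds added 24 h after seeding for 72 h. MTT (5 mg/mL in PBS) was added, formazan dissolved in DMSO, absorbance read at 544 and 690 nm. IC50 from four-parameter logistic fit of ≥3 experiments in triplicate.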

For experiment [21], the target named is Histone deacetylase 1 (Homo sapiens, UniProt Q13547). As to the kind of experiment: Inhibition of human HDAC1 by fluorescence assay.
Chain of Histone deacetylase 1 (Q13547 whole entry): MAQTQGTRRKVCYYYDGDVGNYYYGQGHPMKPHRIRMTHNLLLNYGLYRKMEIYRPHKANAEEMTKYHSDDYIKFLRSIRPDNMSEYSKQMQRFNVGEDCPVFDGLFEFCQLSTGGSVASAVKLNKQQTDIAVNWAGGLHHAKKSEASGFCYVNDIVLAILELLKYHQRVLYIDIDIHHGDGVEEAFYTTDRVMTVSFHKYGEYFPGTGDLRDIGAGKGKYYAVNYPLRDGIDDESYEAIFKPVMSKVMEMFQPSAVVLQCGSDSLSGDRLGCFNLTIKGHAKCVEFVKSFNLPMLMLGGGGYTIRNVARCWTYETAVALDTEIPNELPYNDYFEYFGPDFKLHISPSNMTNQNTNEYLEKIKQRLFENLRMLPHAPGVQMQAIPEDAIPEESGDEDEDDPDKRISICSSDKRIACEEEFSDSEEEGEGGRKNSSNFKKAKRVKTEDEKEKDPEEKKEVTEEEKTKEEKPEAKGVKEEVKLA
Experiment [22] deals with Histone deacetylase 5 (Homo sapiens, UniProt Q9UQL6). As to the kind of experiment: Inhibition of human HDAC5 by fluorescence assay.
Chain of Histone deacetylase 5 (Q9UQL6 whole entry): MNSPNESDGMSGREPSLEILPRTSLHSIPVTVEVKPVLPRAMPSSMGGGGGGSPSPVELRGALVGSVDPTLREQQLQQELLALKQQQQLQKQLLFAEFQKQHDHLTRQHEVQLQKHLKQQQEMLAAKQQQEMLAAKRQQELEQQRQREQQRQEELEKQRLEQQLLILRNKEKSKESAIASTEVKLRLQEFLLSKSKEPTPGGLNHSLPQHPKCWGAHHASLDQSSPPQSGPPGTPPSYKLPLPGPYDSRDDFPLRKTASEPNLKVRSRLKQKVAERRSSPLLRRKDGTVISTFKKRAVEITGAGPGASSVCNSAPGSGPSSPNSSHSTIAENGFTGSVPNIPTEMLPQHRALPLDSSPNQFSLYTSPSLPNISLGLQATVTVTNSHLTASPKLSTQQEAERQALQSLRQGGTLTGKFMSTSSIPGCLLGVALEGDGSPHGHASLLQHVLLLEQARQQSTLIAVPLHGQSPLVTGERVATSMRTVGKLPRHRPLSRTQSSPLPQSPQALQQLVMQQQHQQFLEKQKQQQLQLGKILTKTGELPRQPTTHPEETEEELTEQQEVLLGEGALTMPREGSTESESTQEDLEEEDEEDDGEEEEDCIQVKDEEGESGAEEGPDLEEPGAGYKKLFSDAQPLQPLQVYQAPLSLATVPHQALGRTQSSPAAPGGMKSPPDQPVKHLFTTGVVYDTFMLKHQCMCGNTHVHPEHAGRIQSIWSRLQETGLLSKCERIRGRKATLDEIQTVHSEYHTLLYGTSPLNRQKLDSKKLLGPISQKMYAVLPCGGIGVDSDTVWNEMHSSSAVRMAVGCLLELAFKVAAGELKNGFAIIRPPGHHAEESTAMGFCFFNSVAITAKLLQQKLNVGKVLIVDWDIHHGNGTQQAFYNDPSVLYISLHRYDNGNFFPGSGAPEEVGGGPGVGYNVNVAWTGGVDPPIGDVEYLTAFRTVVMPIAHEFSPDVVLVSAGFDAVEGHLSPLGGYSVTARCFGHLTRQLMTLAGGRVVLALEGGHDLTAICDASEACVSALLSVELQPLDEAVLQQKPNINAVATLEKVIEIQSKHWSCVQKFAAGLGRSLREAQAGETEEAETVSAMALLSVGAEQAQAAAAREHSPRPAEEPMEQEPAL
Experiment [23] deals with KYSE-510. As to the kind of experiment: Cytotoxicity against cisplatin sensitive human KYSE-510 cells after 72 hrs by MTT assay. The experiment is classed as functional, cell-based. Conditions: KYSE-510, 72 h.

pIC50: −log10 of the molar value.

Chain of Histone deacetylase 2 (Q92769 whole entry): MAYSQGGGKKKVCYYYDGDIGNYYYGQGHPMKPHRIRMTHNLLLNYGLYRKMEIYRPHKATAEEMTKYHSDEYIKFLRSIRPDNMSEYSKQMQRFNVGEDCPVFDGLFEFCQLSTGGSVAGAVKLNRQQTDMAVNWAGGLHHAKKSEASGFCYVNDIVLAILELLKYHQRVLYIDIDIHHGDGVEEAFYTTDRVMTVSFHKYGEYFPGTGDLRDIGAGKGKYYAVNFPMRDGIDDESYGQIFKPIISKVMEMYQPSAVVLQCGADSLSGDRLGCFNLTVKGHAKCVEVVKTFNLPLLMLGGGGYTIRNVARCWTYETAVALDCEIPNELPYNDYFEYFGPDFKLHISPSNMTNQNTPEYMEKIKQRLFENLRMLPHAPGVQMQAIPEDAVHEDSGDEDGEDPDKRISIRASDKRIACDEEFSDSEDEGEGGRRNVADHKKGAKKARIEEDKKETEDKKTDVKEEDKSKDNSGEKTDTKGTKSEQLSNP

`Cc1ccc(C(=O)NOCCCCCC(=O)NO)cc1C`: the pIC50 in experiment [1] was 5.75; in experiment [2] it was 5.02; in experiment [3] it was 6.08; in experiment [4], 6.03; in [7], 7.74; in experiment [8], 5.81. Also, the pIC50 in [11] is 5.37; in [12], 5.54; in [14], 5.42; in experiment [16], 6.00; in experiment [18] it was 7.08; in experiment [20] it was 5.56. For the same compound, the pIC50 in [21] is 6.49; in experiment [22] it was 7.48; in experiment [23] it was 5.00. Besides, the IC50 turned out to be 2820 nM in [5]; 1660 nM in [6]; 1570 nM in [9]; 1100 nM in [10]; 910 nM in experiment [13]; 1610 nM in experiment [15]. Also, the results for the IC50 in experiment [17] and in experiment [19] were 1100 nM and 880 nM, respectively.

For `Cc1cccc(C(=O)NOCCCCCC(=O)NO)c1`, the pIC50 was 5.65 in experiment [1]; 5.09 in experiment [2]; 5.98 in experiment [3]; 5.86 in experiment [4]; 7.57 in experiment [7]; 5.68 in experiment [8]. The pIC50 in experiment [11] was 5.43; in experiment [12], 5.53; in experiment [14], 5.42; in [16], 5.67; in experiment [18] it was 7.79; in [20] it was 5.55. Moreover, the pIC50 in experiment [21] was 6.47; in experiment [22] it was 8.64; in [23], 5.09. The IC50 worked out at 2620 nM in experiment [5]; 1280 nM in experiment [6]; 1410 nM in experiment [9]; 1000 nM in [10]; 880 nM in experiment [13]; 1580 nM in [15]. Also, the half-inhibitory concentration (IC50) in experiment [17] came out at 1130 nM; in experiment [19], 900 nM.

(Values after ChEMBL document CHEMBL2311425, “Histone deacetylase (HDAC) inhibitors with a novel connecting unit linker region reveal a selectivity profile for HDAC4 and HDAC5 with improved activity against chemoresistant cancer cells” (J Med Chem, 2013).)
